Test results: ChEMBL document CHEMBL1795297, “Design, synthesis and molecular docking studies of novel triazole as antifungal agent” (2011)
≈ marks a conversion by molar mass, not a printed value.

Legend:
Assay type in all cases: functional
Trichophyton rubrum = assay: Antifungal activity against Trichophyton rubrum clinical isolate by micro-broth dilution method
Summary of the method: (§1)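 Clinical isolate. MIC by broth microdilution following the NCCLS M27-A2 reference method for yeasts. Compounds were dissolved in DMSO, serially diluted in growth medium, inoculated and incubated at 35 °C. MIC80 is the first well with about 80% less growth than the drug-free well. Each test was run three times and the mean of replicates reported.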

Aspergillus fumigatus = assay: Antifungal activity against Aspergillus fumigatus clinical isolate by micro-broth dilution method; summary of the method: as §1
Candida tropicalis = assay: Antifungal activity against Candida tropicalis clinical isolate by micro-broth dilution method; summary of the method: as §1
Cryptococcus neoformans = assay: Antifungal activity against Cryptococcus neoformans ATCC BLS108 after 72 hrs by micro-broth dilution method; conditions: ATCC BLS108, 72 h
Summary of the method: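 Quality-control ATCC strain included in each assay. Microbroth dilution per NCCLS M27-A2. DMSO-dissolved compounds were serially diluted in growth medium, inoculated and held at 35 °C, with MIC read at 72 h. MIC80 is the first well showing about 80% growth reduction versus the drug-free well. Tests were done in triplicate and the mean reported.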

Candida parapsilosis = assay: Antifungal activity against Candida parapsilosis clinical isolate by micro-broth dilution method; conditions: Lodderomyces parapsilosis; summary of the method: as §1
[1] = Antifungal activity against Fonsecaea compacta clinical isolate by micro-broth dilution method; summary of the method: as §1
Nannizzia gypsea = assay: Antifungal activity against Microsporum gypseum clinical isolate by micro-broth dilution method; summary of the method: as §1
Candida albicans [2] = assay: Antifungal activity against Candida albicans ATCC Y0109 after 24 hrs by micro-broth dilution method; conditions: ATCC Y0109, 24 h
Summary of the method: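 ATCC quality-control strain, tested in every assay. NCCLS M27-A2 broth microdilution. Compounds were dissolved in DMSO, serially diluted in growth medium, inoculated and incubated at 35 °C, with growth read at 24 h. MIC80 is the first well with about 80% growth reduction relative to the drug-free control. Each test was run three times and the mean of replicates taken.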

Candida albicans [3] = assay: Ratio of voriconazole MIC80 to compound MIC80 for Candida albicans ATCC Y0109

Row | SMILES | MIC80 (Trichophyton rubrum) | MIC80 (Aspergillus fumigatus) | MIC80 (Candida tropicalis) | MIC80 (Cryptococcus neoformans) | MIC80 (Candida parapsilosis) | MIC80 [1] | MIC80 (Nannizzia gypsea) | MIC80 (Candida albicans [2]) | Ratio (Candida albicans [3])
1 | CCCC(=O)Nc1ccc(N2CCN(CC(O)(Cn3cncn3)c3ccc(F)cc3F)CC2)c(C(F)(F)F)c1 (stereo unspecified) | 4 µg/mL (≈ 7.24 µM) | > 64 µg/mL | 1 µg/mL (≈ 1.81 µM) | 1 µg/mL (≈ 1.81 µM) | 0.25 µg/mL (≈ 0.452 µM) | 4 µg/mL (≈ 7.24 µM) | 1 µg/mL (≈ 1.81 µM) | 1 µg/mL (≈ 1.81 µM) | 
2 | O=C(/C=C/c1ccccc1)Nc1ccc(N2CCN(CC(O)(Cn3cncn3)c3ccc(F)cc3F)CC2)c(C(F)(F)F)c1 (stereo unspecified) |  | 4 µg/mL (≈ 6.53 µM) |  | 0.25 µg/mL (≈ 0.408 µM) |  |  |  | 0.00097 µg/mL (≈ 0.00158 µM) | 16
3 | CCCCCCCC(=O)Nc1ccc(N2CCN(CC(O)(Cn3cncn3)c3ccc(F)cc3F)CC2)c(C(F)(F)F)c1 (stereo unspecified) | 4 µg/mL (≈ 6.57 µM) | > 64 µg/mL | 16 µg/mL (≈ 26.3 µM) | 16 µg/mL (≈ 26.3 µM) | 4 µg/mL (≈ 6.57 µM) | 4 µg/mL (≈ 6.57 µM) | 0.25 µg/mL (≈ 0.411 µM) | 0.25 µg/mL (≈ 0.411 µM) | 
4 | CCCCCC(=O)Nc1ccc(N2CCN(CC(O)(Cn3cncn3)c3ccc(F)cc3F)CC2)c(C(F)(F)F)c1 (stereo unspecified) | 4 µg/mL (≈ 6.89 µM) | 64 µg/mL (≈ 110 µM) | 4 µg/mL (≈ 6.89 µM) | 1 µg/mL (≈ 1.72 µM) | 1 µg/mL (≈ 1.72 µM) | 16 µg/mL (≈ 27.6 µM) | 4 µg/mL (≈ 6.89 µM) | 1 µg/mL (≈ 1.72 µM) | 
5 | CCCCC(=O)Nc1ccc(N2CCN(CC(O)(Cn3cncn3)c3ccc(F)cc3F)CC2)c(C(F)(F)F)c1 (stereo unspecified) | 4 µg/mL (≈ 7.06 µM) | > 64 µg/mL | 1 µg/mL (≈ 1.76 µM) | 4 µg/mL (≈ 7.06 µM) | 0.25 µg/mL (≈ 0.441 µM) | 4 µg/mL (≈ 7.06 µM) | 4 µg/mL (≈ 7.06 µM) | 1 µg/mL (≈ 1.76 µM) | 
